In ChEMBL document CHEMBL4145613, “Succinimide-Based Conjugates Improve IsoDGR Cyclopeptide Affinity to αvβ3 without Promoting Integrin Allosteric Activation” (J Med Chem, 2018):
Calls of active or inactive are those of the source. The calls are words filed in the database; no cut-off is given here. Numbered stars: 1 amine (or outer) side, 2 acyl side, 3 side chain; on linkers, the order of the positions; unused ones are H or OH. Bridge positions count the residues as written; N and C are the ends. Square brackets hold non-standard residues; d marks the D form. Peptide text beside a SMILES is read from it. * marks the point of attachment. X2 = O=C(O)CN1CCN(CC(=O)O)CCN(CC(=O)NCCN2C(=O)CC(*)C2=O)CC1; X1 = NC(=O)[C@H]1CC[C@H](CN2C(=O)CC(*)C2=O)CC1; Succinimide(1-Et,3-yl) = CCN1C(=O)CC(*)C1=O; βAsp = O=C(O)[C@H](CC(=O)[*:2])N[*:1]

Experiments:
[1] = target: T1, Integrin alpha-V/beta-3 (Homo sapiens, UniProt P05106+P06756); assay: Allosteric activation of integrin alphaVbeta3 receptor in human MSR3 […] assessed as increase in anti-beta3 LIBS integrin antibody AP5 binding at 500 uM incubated for 90 mins by flow cytometry; type: cell-based; conditions: 1.5 h
[2] = target: T1, Integrin alpha-V/beta-3; assay: Binding affinity to integrin alphaVbeta3 receptor in human MSR3 cell membranes assessed as change in STD spectra incubated for 2 hrs by NMR spectroscopy relative to untreated control
How it was run: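 Saturation transfer difference NMR used ligand at 1 mM with native membranes prepared from MSR3 melanoma cells (75-125 x10^6 cells). These cells express high αvβ3, as checked by FACS. Ligand protons nearest the receptor were identified from transferred saturation.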

[3] = target: T1, Integrin alpha-V/beta-3; assay: Allosteric activation of integrin alphaVbeta3 receptor in human MSR3 […] assessed as increase in anti-beta3 LIBS integrin antibody AP5 binding at 5 uM incubated for 90 mins by flow cytometry; type: cell-based; conditions: 1.5 h
[4] = target: T1, Integrin alpha-V/beta-3; assay: Binding affinity to human integrin alphaVbeta3 receptor using acetyl-CisoDGRCGVRSSSRTPSDKY-bio probe and streptavidin-peroxidase conjugate incubated for 3 hrs by competitive binding assay; type: protein-complex assay
How it was run: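 Ki reported with its standard error from several independent experiments, each run in duplicate. Groups were compared by one-way ANOVA with Dunnett's post-test.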

[5] = target: T1, Integrin alpha-V/beta-3; assay: Binding affinity to integrin alphaVbeta3 receptor in human MSR3 cell membranes incubated for 2 hrs by Tr-NOESY NMR spectroscopy
[6] = target: T1, Integrin alpha-V/beta-3; assay: Binding affinity to integrin alphaVbeta3 receptor in EDTA pre-treated human MSR3 cell membranes incubated for 2 hrs by NMR spectroscopy
How it was run: (§1)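 Ligand (1 mM) NMR-observed with native membranes prepared from human melanoma MSR3 cells (75-125 x10^6 cells), whose high αvβ3 expression was confirmed by FACS. Line 1 used saturation transfer difference (STD) to map the ligand protons closest to the receptor. Line 2 used transferred NOE, comparing NOEs with and without membranes.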

[7] = target: T1, Integrin alpha-V/beta-3; assay: Binding affinity to integrin alphaVbeta3 receptor in EDTA pre-treated human MSR3 cell membranes incubated for 2 hrs by Tr-NOESY NMR spectroscopy; how it was run: as §1
[8] = target: T1, Integrin alpha-V/beta-3; assay: Allosteric activation of integrin alphaVbeta3 receptor in human MSR3 […] assessed as increase in monoclonal antibody LM609 binding at 500 uM incubated for 90 mins by flow cytometry; type: cell-based; conditions: 1.5 h

| SMILES | Activity [1] | Ki [4] [nM] | further results |
| --- | --- | --- | --- |
| N=C(N)NCCC[C@@H]1NC(=O)CNC(=O)C[C@@H](C(=O)O)NC(=O)CNC(=O)[C@H](CS)NC(c2ccccc2)C(=O)NC1=O (stereo not given in full) | Not Active | – | – |
| N=C(N)NCCC[C@@H]1NC(=O)CNC(=O)C[C@@H](C(=O)O)NC(=O)[C@H](CS)NCC(=O)NC(=O)C(c2ccccc2)NC1=O (stereo not given in full) | Not Active | – | – |
| CCN1C(=O)CC(SC[C@@H]2NC(=O)CNC(=O)[C@H](CCCNC(=N)N)NC(=O)CNC(=O)C[C@@H](C(=O)O)NC(=O)CNC2=O)C1=O (stereo not given in full) (GRGC(Succinimide(1-Et,3-yl))GD-OH; lactam N-6) | Not Active | 26.5 | Activity [2]: > 50%; Activity [3]: Not Active; Activity [5]: > 50% |
| N=C(N)NCCC[C@@H]1NC(=O)CNC(=O)C[C@@H](C(=O)O)NC(=O)CNC(=O)[C@H](CSC2CC(=O)N(C[C@H]3CC[C@H](C(N)=O)CC3)C2=O)NC(=O)CNC1=O (stereo not given in full) (GRGC(X1)GD-OH; lactam N-6) | Not Active | 19.9 | Activity [2]: > 50%; Activity [3]: Not Active; Activity [6]: inactive; Activity [5]: > 50%; Activity [7]: inactive |
| N=C(N)NCCC[C@@H]1NC(=O)CNC(=O)C[C@@H](C(=O)O)NC(=O)CNC(=O)[C@H](CSC2CC(=O)N(CCNC(=O)CN3CCN(CC(=O)O)CCN(CC(=O)O)CC3)C2=O)NC(=O)CNC1=O (stereo not given in full) (GRGC(X2)GD-OH; lactam N-6) | Not Active | 21.6 | Activity [3]: Not Active |
| N=C(N)NCCC[C@@H]1NC(=O)CNC(=O)C[C@@H](C(=O)O)NC(=O)[C@H](CS)NC(=O)CNC1=O (GRGCD-OH; lactam N-5) | Not Active | – | – |
| N=C(N)NCCC[C@@H]1NC(=O)CNC(=O)C[C@@H](C(=O)O)NC(=O)CNC(=O)[C@H](CS)NC(=O)CNC1=O (GRGCGD-OH; lactam N-6) | Not Active | – | Activity [8]: Not Active |
| N=C(N)NCCC[C@@H]1NC(=O)CNC(=O)C[C@@H](C(=O)O)NC(=O)[C@H](CS)NC(=O)CNC(=O)CNC1=O (GRGGCD-OH; lactam N-6) | Not Active | – | – |
| N=C(N)NCCC[C@@H]1NC(=O)CNC(=O)[C@H](CC(=O)O)NC(=O)[C@@H](N)CSSC[C@@H](C(=O)O)NC1=O (H-CDGRC-OH; disulfide 1-5) | – | – | Activity [2]: inactive; Activity [5]: inactive |
| N=C(N)NCCC[C@@H]1NC(=O)CNC(=O)C[C@@H](C(=O)O)NC(=O)[C@@H](N)CSSC[C@@H](C(=O)O)NC1=O (H-C[βAsp]GRC-OH; disulfide 1-5) | Not Active | – | – |
| N=C(N)NCCC[C@@H]1NC(=O)[C@H](CS)NC(=O)[C@@H](Cc2ccccc2)NC(=O)[C@H](CC(=O)O)NC(=O)CNC1=O (cyclo(RGD[dF]C)) | – | 6.3 | – |
